Test results from ChEMBL document CHEMBL3593225 (Bioorg Med Chem, 2015).
Calls of active or inactive are those of the source. No cut-off for these calls is given here.

How the values were obtained:
[1] = target: T1, 5-hydroxytryptamine receptor 1A (Homo sapiens, UniProt P08908); test: Agonist activity at human 5-HT1A receptor expressed in human HeLa cell membranes assessed as stimulation of [35S]GTPgammaS binding after 20 mins by liquid scintillation counting analysis; type: functional
T1 sequence (P08908 whole entry): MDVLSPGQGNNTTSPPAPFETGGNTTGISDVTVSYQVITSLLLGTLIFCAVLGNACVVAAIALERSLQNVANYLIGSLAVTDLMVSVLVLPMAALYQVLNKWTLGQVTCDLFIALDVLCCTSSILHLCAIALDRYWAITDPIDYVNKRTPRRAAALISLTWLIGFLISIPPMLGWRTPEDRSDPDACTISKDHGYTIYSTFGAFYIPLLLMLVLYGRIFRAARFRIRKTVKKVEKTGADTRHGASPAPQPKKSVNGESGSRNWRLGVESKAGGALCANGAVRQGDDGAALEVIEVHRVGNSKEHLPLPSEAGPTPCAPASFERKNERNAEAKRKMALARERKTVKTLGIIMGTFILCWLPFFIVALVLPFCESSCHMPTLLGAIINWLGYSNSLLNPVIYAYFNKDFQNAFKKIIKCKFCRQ

[2] = target: T1, 5-hydroxytryptamine receptor 1A; test: Agonist activity at human 5-HT1A receptor expressed in CHO cells assessed as inhibition of forskolin-stimulated cAMP accumulation after 15 mins by ELISA; type: functional, cell-based
Method in brief: (§1)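 CHO-1A cells (10^4/well) grown 24 h, then 24 h in serum-free DMEM/F-12. Compounds co-incubated with 1 μM forskolin for 15 min at 37 °C in serum-free medium with 5 μM pargyline and 2.5 mM theophylline. Lysis in 1% Triton X-100/0.1 M HCl, cAMP measured by acetylated ELISA. Sigmoidal or Gaussian bell-shaped fits.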

[3] = target: T2, 5-hydroxytryptamine receptor 1A (Homo sapiens) (UniProt P08908); test: Ratio for agonist activity at human 5-HT1A receptor expressed in CHO cells by forskolin-stimulated cAMP accumulation assay to agonist activity at human 5-HT1A receptor expressed in CHO cells by beta-arrestin-2 recruitment assay; type: functional, cell-based
T2 sequence (whole entry): T1 sequence (P08908 whole entry)

[4] = target: T2, 5-hydroxytryptamine receptor 1A (Homo sapiens); test: Agonist activity at human 5-HT1A receptor expressed in CHO cells assessed as inhibition of forskolin-stimulated cAMP accumulation after 15 mins by ELISA relative to 5-HT; type: functional, cell-based
Method in brief: as §1, with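 “ELISA. Forskolin alone set as 0%, 5-HT maximum as 100%.” for “ELISA.”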

[5] = target: T1, 5-hydroxytryptamine receptor 1A; test: Agonist activity at human 5-HT1A receptor expressed in CHO cells after 90 mins by beta-arrestin-2 recruitment assay; type: cell-based
Method in brief: (§2)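 PathHunter enzyme-complementation β-arrestin-2 recruitment in CHO-K1 cells carrying HTR1A, 10^4 cells/well, plated 24–48 h at 37 °C before use. Compounds from methanol stocks, final 0.1–100 μM, applied for 90 min at 37 °C. Detection reagents then added for 60 min at room temperature, luminescence read.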

[6] = target: T2, 5-hydroxytryptamine receptor 1A (Homo sapiens); test: Agonist activity at human 5-HT1A receptor expressed in CHO cells after 90 mins by beta-arrestin-2 recruitment assay relative to 5-HT; type: cell-based
Method in brief: as §2, with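 “read. Pooled from 3–4 independent experiments in duplicate, with 5-HT on every plate as reference.” for “read.”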

[7] = target: T2, 5-hydroxytryptamine receptor 1A (Homo sapiens); test: Agonist activity at human 5-HT1A receptor expressed in CHO cells assessed as ERK1/2 phosphorylation at 1 uM after 5 mins by Western blot analysis relative to control; type: cell-based
Method in brief: (§3)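 CHO-1A cells (2 × 10^5/well) grown 24 h, then 24 h serum-free. Agonists given at 1 μM in medium with 5 μM pargyline and 2.5 mM theophylline for 5 min at 37 °C. Lysates in SDS buffer with protease/phosphatase inhibitors. Phospho-ERK1/2 Western blot densitometry normalized to calnexin, untreated baseline subtracted, 5-HT set as 100%. Three experiments in triplicate, one-way ANOVA with Dunnett's test against untreated.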

[8] = target: T2, 5-hydroxytryptamine receptor 1A (Homo sapiens); test: Agonist activity at human 5-HT1A receptor expressed in CHO cells assessed as ERK1/2 phosphorylation at 1 uM after 5 mins by Western blot analysis relative to 5-HT; type: cell-based; method in brief: as §3

SMILES	Ki [1] [nM]	EC50 [2] [nM]	Ratio [3]	Emax [4] [%]	EC50 [5] [nM]	Emax [6] [%]	fold change (FC) [7]	Activity [8] [%]	Activity [7]
COc1cccc2c1CCCC2CCCN1CCN(c2ccccn2)CC1 (stereo unspecified)	0.48	0.776							
COc1cccc2c1CCC/C2=C\CCN1CCN(c2ccccn2)CC1	0.31	2.95	< 10	66.9	3390	22.8			
COc1cccc(CCCCN2CCN(c3ccccn3)CC2)c1	23			53.4		5.9			
NCCc1c[nH]c2ccc(O)cc12							6.4		
COc1cccc([C@H]2CC[C@H](N3CCN(c4ccccn4)CC3)CC2)c1	0.028	0.794	< 10	69.5	0.324	27.9		30.4	
COc1ccc2c(c1)CC(CCN1CCN(c3ccccn3)CC1)CC2 (stereo unspecified)	0.16	20.9	< 10	73.5	3.55	35.9			
CCCN(CCC)C1CCc2cccc(O)c2C1 (racemic)						44.5			
COc1cccc2c(CCCN3CCN(c4ccccn4)CC3)cccc12	0.38	1.26		53.6		10.7			inactive
